ChEMBL document CHEMBL1156877, “Discovery of 6-benzyloxyquinolines as c-Met selective kinase inhibitors” (Bioorg Med Chem Lett, 2010)

Experiments:
[1] = biological target: Proto-oncogene tyrosine-protein kinase Src (Homo sapiens, UniProt P12931); experiment: Inhibition of recombinant Src by TR-FRET assay
Method in brief: (§1)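 Recombinant tyrosine kinase incubated with test compound and substrate peptide/ATP for 90 min at 30 °C; enzyme amount, ATP level, substrate and cation vary by kinase. Reaction stopped, then TR-FRET reagent with europium-labelled anti-phospho-substrate antibody added for 5 min at room temperature; substrate phosphorylation read as time-resolved fluorescence.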

[2] = biological target: Hepatocyte growth factor receptor (Homo sapiens, UniProt P08581); experiment: Inhibition of recombinant c-Met by TR-FRET assay
[3] = biological target: Vascular endothelial growth factor receptor 2 (Homo sapiens, UniProt P35968); experiment: Inhibition of recombinant KDR by TR-FRET assay; method in brief: as §1
[4] = biological target: Tyrosine-protein kinase Yes (Homo sapiens, UniProt P07947); experiment: Inhibition of recombinant YES by TR-FRET assay; method in brief: as §1
[5] = Inhibition of recombinant PDGFR by TR-FRET assay; method in brief: as §1
[6] = biological target: T1, Protein kinase C beta type (Homo sapiens, UniProt P05771); experiment: Inhibition of recombinant PKCbeta1 by IMAP assay
Method in brief: (§2)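 Recombinant enzyme mixed with test compound and substrate peptide/ATP solution, incubated 90 min at 30 °C; enzyme quantity, ATP, substrate and cation set per kinase. IMAP reagent then added for 5 min at room temperature, and peptide phosphorylation quantified by fluorescence polarization.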

[7] = biological target: Cyclin-dependent kinase 2 (Homo sapiens, UniProt P24941); experiment: Inhibition of recombinant CDK2 by IMAP assay; method in brief: as §2
[8] = biological target: Tyrosine-protein kinase ABL1 (Homo sapiens, UniProt P00519); experiment: Inhibition of recombinant Abl by TR-FRET assay; method in brief: as §1
[9] = biological target: Cyclin-dependent kinase 1 (Homo sapiens, UniProt P06493); experiment: Inhibition of recombinant CDK1 by IMAP assay; method in brief: as §2
[10] = biological target: Tyrosine-protein kinase Fyn (Homo sapiens, UniProt P06241); experiment: Inhibition of recombinant Fyn by TR-FRET assay; method in brief: as §1
[11] = biological target: T2, Receptor-type tyrosine-protein kinase FLT3 (Homo sapiens, UniProt P36888); experiment: Inhibition of recombinant Flt3 by TR-FRET assay; method in brief: as §1
T2 sequence (P36888 whole entry): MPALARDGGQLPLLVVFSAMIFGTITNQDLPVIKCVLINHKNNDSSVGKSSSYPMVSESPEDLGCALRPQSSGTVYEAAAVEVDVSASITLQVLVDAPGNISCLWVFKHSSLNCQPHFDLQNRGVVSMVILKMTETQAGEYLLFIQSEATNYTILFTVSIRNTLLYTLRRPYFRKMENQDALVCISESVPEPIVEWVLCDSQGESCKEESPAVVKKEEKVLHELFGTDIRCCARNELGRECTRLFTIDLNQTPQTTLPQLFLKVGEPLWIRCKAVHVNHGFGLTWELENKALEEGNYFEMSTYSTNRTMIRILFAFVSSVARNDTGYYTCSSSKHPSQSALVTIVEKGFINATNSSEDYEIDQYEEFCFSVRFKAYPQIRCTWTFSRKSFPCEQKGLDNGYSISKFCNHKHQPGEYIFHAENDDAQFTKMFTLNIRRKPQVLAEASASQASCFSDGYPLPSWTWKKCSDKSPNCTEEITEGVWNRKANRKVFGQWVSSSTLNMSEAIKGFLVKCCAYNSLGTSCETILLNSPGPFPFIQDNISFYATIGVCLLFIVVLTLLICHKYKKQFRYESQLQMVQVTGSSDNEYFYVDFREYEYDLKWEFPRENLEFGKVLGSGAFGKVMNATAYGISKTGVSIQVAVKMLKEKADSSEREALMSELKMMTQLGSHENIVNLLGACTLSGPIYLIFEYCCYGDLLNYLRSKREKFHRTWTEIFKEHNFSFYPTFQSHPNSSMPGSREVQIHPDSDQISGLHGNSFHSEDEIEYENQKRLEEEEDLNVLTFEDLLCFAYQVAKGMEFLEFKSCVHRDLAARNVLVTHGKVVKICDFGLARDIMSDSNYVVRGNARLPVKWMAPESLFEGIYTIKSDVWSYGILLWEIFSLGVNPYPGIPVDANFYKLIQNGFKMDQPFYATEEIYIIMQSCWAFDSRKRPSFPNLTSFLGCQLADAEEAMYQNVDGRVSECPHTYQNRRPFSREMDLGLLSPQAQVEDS

[12] = biological target: Tyrosine-protein kinase Lck (Homo sapiens, UniProt P06239); experiment: Inhibition of recombinant LCK by TR-FRET assay
[13] = biological target: Mast/stem cell growth factor receptor Kit (Homo sapiens, UniProt P10721); experiment: Inhibition of recombinant Kit by TR-FRET assay; method in brief: as §1
[14] = Inhibition of recombinant PKA by IMAP assay; method in brief: as §2
[15] = biological target: Protein-tyrosine kinase 6 (Homo sapiens, UniProt Q13882); experiment: Inhibition of recombinant BRK by TR-FRET assay; method in brief: as §1
[16] = biological target: T1, Protein kinase C beta type; experiment: Inhibition of recombinant PKCbeta2 by IMAP assay; method in brief: as §2
Ephrin type-A receptor 2 = Ephrin type-A receptor 2 (Homo sapiens, UniProt P29317); experiment: Inhibition of recombinant EphA2 by TR-FRET assay; method in brief: as §1
[17] = biological target: RAC-alpha serine/threonine-protein kinase (Homo sapiens, UniProt P31749); experiment: Inhibition of recombinant AKT1 by IMAP assay; method in brief: as §2
[18] = biological target: Macrophage-stimulating protein receptor (Homo sapiens, UniProt Q04912); experiment: Inhibition of recombinant RON by TR-FRET assay; method in brief: as §1
[19] = biological target: T3, Tyrosine-protein kinase receptor UFO (Homo sapiens, UniProt P30530); experiment: Inhibition of recombinant AXL by TR-FRET assay; method in brief: as §1
T3 sequence (P30530 whole entry): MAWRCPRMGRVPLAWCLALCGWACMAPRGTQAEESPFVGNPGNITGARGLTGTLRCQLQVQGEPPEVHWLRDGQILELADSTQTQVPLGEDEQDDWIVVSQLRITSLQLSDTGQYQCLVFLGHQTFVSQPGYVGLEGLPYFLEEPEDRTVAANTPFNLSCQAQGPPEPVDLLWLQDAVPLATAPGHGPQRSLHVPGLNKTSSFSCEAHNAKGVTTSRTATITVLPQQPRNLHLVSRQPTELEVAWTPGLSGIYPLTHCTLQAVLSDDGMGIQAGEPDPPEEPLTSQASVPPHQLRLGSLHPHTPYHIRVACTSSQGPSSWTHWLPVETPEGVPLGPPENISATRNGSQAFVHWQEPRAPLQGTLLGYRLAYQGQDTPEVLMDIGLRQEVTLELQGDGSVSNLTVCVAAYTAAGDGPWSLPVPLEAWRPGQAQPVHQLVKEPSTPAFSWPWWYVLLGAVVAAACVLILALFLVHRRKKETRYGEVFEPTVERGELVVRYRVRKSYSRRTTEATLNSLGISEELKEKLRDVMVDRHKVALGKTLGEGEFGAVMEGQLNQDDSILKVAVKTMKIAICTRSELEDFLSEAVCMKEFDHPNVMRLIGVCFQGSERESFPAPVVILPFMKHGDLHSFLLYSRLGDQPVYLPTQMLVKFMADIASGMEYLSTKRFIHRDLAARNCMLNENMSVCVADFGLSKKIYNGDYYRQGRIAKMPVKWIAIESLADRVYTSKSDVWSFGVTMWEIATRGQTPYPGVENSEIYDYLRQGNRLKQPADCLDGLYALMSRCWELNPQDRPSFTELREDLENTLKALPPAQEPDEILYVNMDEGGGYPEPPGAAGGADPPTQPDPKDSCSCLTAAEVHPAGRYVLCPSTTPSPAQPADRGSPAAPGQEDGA

Aurora kinase A = biological target: T4, Aurora kinase A (Homo sapiens, UniProt O14965); experiment: Inhibition of recombinant Aurora A by IMAP assay; method in brief: as §2
T4 sequence (O14965 whole entry): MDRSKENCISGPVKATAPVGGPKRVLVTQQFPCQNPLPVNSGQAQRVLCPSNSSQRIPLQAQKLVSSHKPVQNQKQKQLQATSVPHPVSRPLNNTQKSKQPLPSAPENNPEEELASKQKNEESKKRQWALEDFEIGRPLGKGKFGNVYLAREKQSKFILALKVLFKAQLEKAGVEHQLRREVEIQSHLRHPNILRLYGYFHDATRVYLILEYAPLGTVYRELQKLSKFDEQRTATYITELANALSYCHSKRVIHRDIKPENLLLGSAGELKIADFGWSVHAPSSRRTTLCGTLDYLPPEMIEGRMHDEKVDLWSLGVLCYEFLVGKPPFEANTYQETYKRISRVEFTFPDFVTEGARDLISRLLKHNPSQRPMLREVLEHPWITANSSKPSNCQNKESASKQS

[20] = biological target: Fibroblast growth factor receptor 2 (Homo sapiens, UniProt P21802); experiment: Inhibition of recombinant FGFR2 by TR-FRET assay; method in brief: as §1
[21] = biological target: Leukocyte tyrosine kinase receptor (Homo sapiens, UniProt P29376); experiment: Inhibition of recombinant LTK by TR-FRET assay; method in brief: as §1
[22] = biological target: Insulin-like growth factor 1 receptor (Homo sapiens, UniProt P08069); experiment: Inhibition of recombinant IGF1R by TR-FRET assay; method in brief: as §1
[23] = biological target: Protein kinase C alpha type (Homo sapiens, UniProt P17252); experiment: Inhibition of recombinant PKCalpha by IMAP assay; method in brief: as §2
[24] = Solubility in fasted state simulated intestinal fluid; assay type: physicochemical
Insulin receptor = Insulin receptor (Homo sapiens, UniProt P06213); experiment: Inhibition of recombinant InsR by TR-FRET assay
MKN-45 = experiment: Cytotoxicity against human MKN45 cells after 96 hrs by WST8 assay; assay type: functional, cell-based; conditions: MKN-45, 96 h
Method in brief: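 Tumour cells exposed to a range of compound concentrations for 96 h; cytotoxicity read with WST-8 cell counting kit.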

Proto-oncogene tyrosine-protein kinase Src, sequence (P12931 2-536 limits assumed): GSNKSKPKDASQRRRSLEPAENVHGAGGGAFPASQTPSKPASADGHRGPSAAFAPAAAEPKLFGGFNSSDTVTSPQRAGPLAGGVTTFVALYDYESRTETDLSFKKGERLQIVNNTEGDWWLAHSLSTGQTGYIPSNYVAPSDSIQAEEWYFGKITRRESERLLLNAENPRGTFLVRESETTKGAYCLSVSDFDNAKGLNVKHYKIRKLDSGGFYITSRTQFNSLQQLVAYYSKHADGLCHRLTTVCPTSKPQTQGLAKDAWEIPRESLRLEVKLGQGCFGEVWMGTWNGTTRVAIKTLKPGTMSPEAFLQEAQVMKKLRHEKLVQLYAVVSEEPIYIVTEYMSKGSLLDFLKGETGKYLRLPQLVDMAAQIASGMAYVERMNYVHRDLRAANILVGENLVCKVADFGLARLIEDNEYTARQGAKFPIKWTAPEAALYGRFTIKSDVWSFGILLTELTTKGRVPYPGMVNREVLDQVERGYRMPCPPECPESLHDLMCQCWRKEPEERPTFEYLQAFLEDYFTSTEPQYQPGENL
Vascular endothelial growth factor receptor 2, sequence (P35968 whole entry): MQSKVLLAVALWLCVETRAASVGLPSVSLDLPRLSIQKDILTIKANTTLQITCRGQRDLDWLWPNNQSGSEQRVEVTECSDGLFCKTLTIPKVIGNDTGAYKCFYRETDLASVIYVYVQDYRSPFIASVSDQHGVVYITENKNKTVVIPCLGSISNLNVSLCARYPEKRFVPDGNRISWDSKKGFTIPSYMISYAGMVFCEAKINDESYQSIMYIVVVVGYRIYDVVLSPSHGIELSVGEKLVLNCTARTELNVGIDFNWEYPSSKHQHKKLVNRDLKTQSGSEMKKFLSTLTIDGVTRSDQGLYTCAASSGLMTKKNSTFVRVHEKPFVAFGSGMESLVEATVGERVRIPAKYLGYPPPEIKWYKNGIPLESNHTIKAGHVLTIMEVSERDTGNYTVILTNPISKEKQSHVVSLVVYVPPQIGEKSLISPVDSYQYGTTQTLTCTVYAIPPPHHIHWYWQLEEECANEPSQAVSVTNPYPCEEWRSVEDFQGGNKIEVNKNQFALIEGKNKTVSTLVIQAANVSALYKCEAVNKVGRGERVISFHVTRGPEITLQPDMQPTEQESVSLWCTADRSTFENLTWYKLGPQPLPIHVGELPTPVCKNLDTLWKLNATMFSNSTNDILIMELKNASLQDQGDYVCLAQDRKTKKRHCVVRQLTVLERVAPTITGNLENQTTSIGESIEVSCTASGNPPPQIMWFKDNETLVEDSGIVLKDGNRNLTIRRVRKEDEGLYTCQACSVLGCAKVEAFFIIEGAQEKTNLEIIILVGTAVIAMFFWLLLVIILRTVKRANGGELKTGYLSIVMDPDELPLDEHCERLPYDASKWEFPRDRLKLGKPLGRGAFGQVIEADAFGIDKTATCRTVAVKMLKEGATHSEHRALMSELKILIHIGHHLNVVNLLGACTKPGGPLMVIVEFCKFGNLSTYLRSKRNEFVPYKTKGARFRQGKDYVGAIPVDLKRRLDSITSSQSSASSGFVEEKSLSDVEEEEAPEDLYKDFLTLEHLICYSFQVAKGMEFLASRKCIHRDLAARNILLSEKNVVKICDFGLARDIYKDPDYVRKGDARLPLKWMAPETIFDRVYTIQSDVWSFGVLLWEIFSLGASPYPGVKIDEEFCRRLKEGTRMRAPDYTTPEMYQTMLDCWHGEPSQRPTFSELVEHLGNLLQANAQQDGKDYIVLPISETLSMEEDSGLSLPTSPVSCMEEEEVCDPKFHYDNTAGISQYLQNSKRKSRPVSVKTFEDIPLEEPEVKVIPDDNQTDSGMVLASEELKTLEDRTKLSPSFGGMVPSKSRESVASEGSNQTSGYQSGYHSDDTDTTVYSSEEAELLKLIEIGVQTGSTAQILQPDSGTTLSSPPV
Hepatocyte growth factor receptor, sequence (P08581 whole entry): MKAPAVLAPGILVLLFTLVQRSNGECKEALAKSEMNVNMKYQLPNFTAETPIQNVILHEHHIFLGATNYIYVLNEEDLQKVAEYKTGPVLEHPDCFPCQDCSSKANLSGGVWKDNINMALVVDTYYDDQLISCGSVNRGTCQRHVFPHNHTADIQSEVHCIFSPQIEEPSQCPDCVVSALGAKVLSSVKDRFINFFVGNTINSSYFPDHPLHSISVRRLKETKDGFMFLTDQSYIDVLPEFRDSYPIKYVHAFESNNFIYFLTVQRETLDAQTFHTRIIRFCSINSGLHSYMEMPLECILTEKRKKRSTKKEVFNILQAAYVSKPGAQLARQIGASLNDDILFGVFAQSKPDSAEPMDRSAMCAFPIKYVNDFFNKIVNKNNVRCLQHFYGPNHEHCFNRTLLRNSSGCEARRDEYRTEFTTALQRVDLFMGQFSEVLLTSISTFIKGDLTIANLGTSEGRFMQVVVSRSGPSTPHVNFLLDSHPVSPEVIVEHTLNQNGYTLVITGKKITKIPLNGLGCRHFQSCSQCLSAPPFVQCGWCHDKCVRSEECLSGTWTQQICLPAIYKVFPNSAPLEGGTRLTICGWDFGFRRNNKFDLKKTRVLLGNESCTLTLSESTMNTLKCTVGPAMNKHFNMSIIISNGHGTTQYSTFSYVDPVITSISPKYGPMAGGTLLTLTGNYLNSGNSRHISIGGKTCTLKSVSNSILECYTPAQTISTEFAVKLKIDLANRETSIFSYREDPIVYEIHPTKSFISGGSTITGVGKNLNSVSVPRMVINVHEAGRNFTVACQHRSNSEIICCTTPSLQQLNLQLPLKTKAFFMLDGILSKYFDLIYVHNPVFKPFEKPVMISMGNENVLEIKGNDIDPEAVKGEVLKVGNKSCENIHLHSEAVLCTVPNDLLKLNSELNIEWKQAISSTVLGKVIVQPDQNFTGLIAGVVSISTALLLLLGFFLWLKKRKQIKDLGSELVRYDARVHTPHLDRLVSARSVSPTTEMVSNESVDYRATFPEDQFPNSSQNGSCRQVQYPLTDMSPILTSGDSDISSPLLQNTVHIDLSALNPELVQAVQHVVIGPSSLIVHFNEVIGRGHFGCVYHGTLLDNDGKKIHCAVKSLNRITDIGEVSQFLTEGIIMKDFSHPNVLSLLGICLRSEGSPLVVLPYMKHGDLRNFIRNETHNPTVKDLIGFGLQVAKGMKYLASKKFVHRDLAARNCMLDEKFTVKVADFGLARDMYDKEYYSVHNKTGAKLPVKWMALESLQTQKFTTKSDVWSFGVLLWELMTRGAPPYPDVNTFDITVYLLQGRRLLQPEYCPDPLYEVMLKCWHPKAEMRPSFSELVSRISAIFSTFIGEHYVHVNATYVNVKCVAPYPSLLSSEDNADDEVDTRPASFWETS
T1 sequence (P05771 whole entry): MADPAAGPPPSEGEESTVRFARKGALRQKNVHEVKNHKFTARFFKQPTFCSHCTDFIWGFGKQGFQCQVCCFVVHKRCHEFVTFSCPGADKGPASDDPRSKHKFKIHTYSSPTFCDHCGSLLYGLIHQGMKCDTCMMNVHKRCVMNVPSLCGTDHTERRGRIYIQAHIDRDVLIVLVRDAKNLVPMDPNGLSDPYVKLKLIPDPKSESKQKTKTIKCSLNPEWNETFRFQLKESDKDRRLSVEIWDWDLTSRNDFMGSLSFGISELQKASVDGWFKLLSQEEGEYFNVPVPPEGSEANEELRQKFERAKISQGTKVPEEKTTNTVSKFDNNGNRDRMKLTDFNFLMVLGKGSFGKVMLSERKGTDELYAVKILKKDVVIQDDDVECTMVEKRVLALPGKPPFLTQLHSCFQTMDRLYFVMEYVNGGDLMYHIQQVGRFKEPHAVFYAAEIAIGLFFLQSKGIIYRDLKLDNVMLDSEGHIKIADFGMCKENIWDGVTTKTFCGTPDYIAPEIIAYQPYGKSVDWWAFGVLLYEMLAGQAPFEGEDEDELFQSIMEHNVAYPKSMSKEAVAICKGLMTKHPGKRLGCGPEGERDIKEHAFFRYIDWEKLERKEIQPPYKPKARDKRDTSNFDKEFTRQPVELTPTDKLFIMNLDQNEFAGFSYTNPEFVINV
Protein-tyrosine kinase 6, sequence (Q13882 whole entry): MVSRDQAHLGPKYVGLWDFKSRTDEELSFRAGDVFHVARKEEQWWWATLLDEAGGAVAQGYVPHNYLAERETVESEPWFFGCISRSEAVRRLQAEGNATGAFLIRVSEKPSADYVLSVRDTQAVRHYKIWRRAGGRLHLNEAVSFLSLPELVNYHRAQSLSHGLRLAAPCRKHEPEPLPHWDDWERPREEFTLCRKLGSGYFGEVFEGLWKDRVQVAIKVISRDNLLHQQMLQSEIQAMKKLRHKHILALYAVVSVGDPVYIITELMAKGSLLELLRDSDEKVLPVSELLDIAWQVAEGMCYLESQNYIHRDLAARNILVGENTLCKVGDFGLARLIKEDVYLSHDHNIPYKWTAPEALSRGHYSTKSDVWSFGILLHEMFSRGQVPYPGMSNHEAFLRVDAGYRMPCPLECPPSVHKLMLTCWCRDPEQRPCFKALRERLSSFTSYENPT
RAC-alpha serine/threonine-protein kinase, sequence (P31749 whole entry): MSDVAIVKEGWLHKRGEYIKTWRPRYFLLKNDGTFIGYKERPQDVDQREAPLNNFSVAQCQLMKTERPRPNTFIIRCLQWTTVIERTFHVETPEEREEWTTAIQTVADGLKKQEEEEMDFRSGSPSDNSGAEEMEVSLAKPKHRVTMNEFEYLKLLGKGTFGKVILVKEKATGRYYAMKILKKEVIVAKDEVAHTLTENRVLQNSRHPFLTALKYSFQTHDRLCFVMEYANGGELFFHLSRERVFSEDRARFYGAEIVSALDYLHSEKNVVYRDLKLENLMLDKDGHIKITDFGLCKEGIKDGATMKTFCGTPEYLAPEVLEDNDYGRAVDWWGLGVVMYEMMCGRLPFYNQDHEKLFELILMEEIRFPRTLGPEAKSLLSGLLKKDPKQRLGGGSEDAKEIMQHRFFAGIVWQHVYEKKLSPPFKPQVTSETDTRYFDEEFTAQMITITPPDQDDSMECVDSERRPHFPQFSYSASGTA

## C[C@H](Oc1ccc2ncccc2c1)c1c(Cl)ccc(F)c1Cl
[1]
  IC50: 20 µM
[2]
  IC50: 1.2 µM
[3]
  IC50: > 50 µM

## C[C@@H](Oc1ccc2ncccc2c1)c1c(Cl)ccc(F)c1Cl
[4]
  IC50: > 50 µM
[5]
  IC50: > 50 µM
[6]
  IC50: > 50 µM
[7]
  IC50: > 50 µM
[8]
  IC50: > 50 µM
[9]
  IC50: > 50 µM
[10]
  IC50: > 50 µM
[11]
  IC50: 46 µM
[1]
  IC50: 22 µM
[2]
  IC50: 0.13 µM
[3]
  IC50: 23 µM
[12]
  IC50: > 50 µM
[13]
  IC50: 41 µM
[14]
  IC50: > 50 µM
[15]
  IC50: > 50 µM
[16]
  IC50: > 50 µM
Ephrin type-A receptor 2
  IC50: > 50 µM
[17]
  IC50: > 50 µM
[18]
  IC50: 3.6 µM
[19]
  IC50: 14 µM
Aurora kinase A
  IC50: > 50 µM
[20]
  IC50: 24 µM
[21]
  IC50: > 50 µM
[22]
  IC50: > 50 µM

## C[C@@H](Oc1ccc2ncc(/C=C/C(N)=O)cc2c1)c1c(Cl)ccc(F)c1Cl
[4]
  IC50: 26 µM
[5]
  IC50: > 50 µM
[6]
  IC50: > 50 µM
[23]
  IC50: > 50 µM
[7]
  IC50: > 50 µM
[8]
  IC50: 10 µM
[9]
  IC50: > 50 µM
[10]
  IC50: 28 µM
[11]
  IC50: 32 µM
[24]
  solubility: < 13 µg/mL
[3]
  IC50: 11 µM
[12]
  IC50: 14 µM
[13]
  IC50: > 50 µM
Insulin receptor
  IC50: > 50 µM
[14]
  IC50: > 50 µM
[15]
  IC50: 32 µM
[16]
  IC50: > 50 µM
Ephrin type-A receptor 2
  IC50: 4.4 µM
[17]
  IC50: > 50 µM
[18]
  IC50: 0.45 µM
[19]
  IC50: 0.57 µM
Aurora kinase A
  IC50: 6.4 µM
[20]
  IC50: 6.9 µM
[21]
  IC50: 18 µM
[22]
  IC50: > 50 µM

## CC(Oc1ccc2ncc(CCC(N)=O)cc2c1)c1c(Cl)ccc(F)c1Cl (racemic)
[1]
  IC50: > 50 µM
[2]
  IC50: 0.205 µM
[3]
  IC50: 50 µM
MKN-45
  IC50: 4.4 µM

## CC(Oc1ccc2ncccc2c1)c1c(Cl)ccc(F)c1Cl (racemic)
[1]
  IC50: > 50 µM
[2]
  IC50: 0.453 µM
[3]
  IC50: 32 µM

## CC(Oc1ccc2ncc(/C=C/C(N)=O)cc2c1)c1c(Cl)ccc(F)c1Cl (racemic)
[1]
  IC50: > 50 µM
[3]
  IC50: 26 µM
MKN-45
  IC50: 0.35 µM

## CNC(=O)/C=C/c1cnc2ccc(OC(C)c3c(Cl)ccc(F)c3Cl)cc2c1 (racemic)
[1]
  IC50: > 50 µM
[3]
  IC50: > 50 µM
MKN-45
  IC50: 0.24 µM

## CC(Oc1ccc2ncc(/C=C/CN)cc2c1)c1c(Cl)ccc(F)c1Cl (racemic)
[1]
  IC50: 46 µM
[2]
  IC50: 0.368 µM
[3]
  IC50: 33 µM
MKN-45
  IC50: 4.3 µM

## CC(Oc1ccc2ncc(/C=C/C(=O)O)cc2c1)c1c(Cl)ccc(F)c1Cl (racemic)
[1]
  IC50: > 50 µM
[2]
  IC50: 0.094 µM
[3]
  IC50: > 50 µM
MKN-45
  IC50: 10.2 µM

## CC(Oc1ccc2ncc(/C=C/C(=O)N(C)C)cc2c1)c1c(Cl)ccc(F)c1Cl (racemic)
[1]
  IC50: > 50 µM
[2]
  IC50: 0.059 µM
[3]
  IC50: > 50 µM
MKN-45
  IC50: 0.61 µM
